In ChEMBL document CHEMBL5058577, “EUbOPEN Chemogenomics Library 2 (Multiplex)” (2022):

Test system: Fibroblast
Experiment: Multiplex assay against human fibroblast
Type: toxicity, cell-based
Method in brief: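 Live cells carried four stains from seeding: Hoechst33342, BioTracker Green Microtubule Cytoskeleton Dye, MitoTracker Red and Annexin V Alexa Fluor 680. They were imaged on a CQ1 microscope at 37°C and 5% CO2 after compound addition. Using CellPathfinder machine-learning gating, cells were split into Hoechst high-intensity objects or normal cells, normal cells into healthy, pyknosed or fragmented nuclei, and pyknosed cells into mitotic or apoptotic; tubulin, mitochondrial-mass and membrane-permeability phenotypes are per cents of healthy-nucleus cells.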

[1] = 12 h, 1 µM, compound concentration 1 uM, replicate 1
[2] = 12 h, 1 µM, compound concentration 1 uM, replicate 2
[3] = 12 h, 10 µM, compound concentration 10 uM, replicate 1
[4] = 12 h, 10 µM, compound concentration 10 uM, replicate 2
[5] = 24 h, 1 µM, compound concentration 1 uM, replicate 1
[6] = 24 h, 1 µM, compound concentration 1 uM, replicate 2
[7] = 24 h, 10 µM, compound concentration 10 uM, replicate 1
[8] = 24 h, 10 µM, compound concentration 10 uM, replicate 2
[9] = 48 h, 1 µM, compound concentration 1 uM, replicate 1
[10] = 48 h, 1 µM, compound concentration 1 uM, replicate 2
[11] = 48 h, 10 µM, compound concentration 10 uM, replicate 1
[12] = 48 h, 10 µM, compound concentration 10 uM, replicate 2

## COC(c1ccccc1)(c1ccccc1)[C@H](Oc1nc(C)cc(C)n1)C(=O)O [AMBRISENTAN]
[1]
  Population Apoptotic (%): 68%
  Population Fragmented Nuclei (%): 13%
  Population Healthy Nuclei (%): 66%
  Population Hoechst High Intensity Objects (%): 1%
  Population Membrane Permeable-Phenotype (%): 0%
  Population Mitochondria Different-Phenotype (%): 4%
  Population Mitotic Cells (%): 31%
  Population Normal (%): 98%
  Population Pyknosed Nuclei (%): 19%
  Population Tubulin-Different-Phenotype (%): 29%
  Total Cell Count: 97
[2]
  Population Apoptotic (%): 30%
  Population Fragmented Nuclei (%): 18%
  Population Healthy Nuclei (%): 56%
  Population Hoechst High Intensity Objects (%): 4%
  Population Membrane Permeable-Phenotype (%): 1%
  Population Mitochondria Different-Phenotype (%): 6%
  Population Mitotic Cells (%): 69%
  Population Normal (%): 95%
  Population Pyknosed Nuclei (%): 25%
  Population Tubulin-Different-Phenotype (%): 37%
  Total Cell Count: 163
[3]
  Population Apoptotic (%): 56%
  Population Fragmented Nuclei (%): 8%
  Population Healthy Nuclei (%): 70%
  Population Hoechst High Intensity Objects (%): 5%
  Population Membrane Permeable-Phenotype (%): 0%
  Population Mitochondria Different-Phenotype (%): 11%
  Population Mitotic Cells (%): 43%
  Population Normal (%): 94%
  Population Pyknosed Nuclei (%): 21%
  Population Tubulin-Different-Phenotype (%): 25%
  Total Cell Count: 145
[4]
  Population Apoptotic (%): 33%
  Population Fragmented Nuclei (%): 39%
  Population Healthy Nuclei (%): 25%
  Population Hoechst High Intensity Objects (%): 4%
  Population Membrane Permeable-Phenotype (%): 5%
  Population Mitochondria Different-Phenotype (%): 0%
  Population Mitotic Cells (%): 66%
  Population Normal (%): 95%
  Population Pyknosed Nuclei (%): 34%
  Population Tubulin-Different-Phenotype (%): 35%
  Total Cell Count: 82
[5]
  Population Apoptotic (%): 62%
  Population Fragmented Nuclei (%): 15%
  Population Healthy Nuclei (%): 67%
  Population Hoechst High Intensity Objects (%): 2%
  Population Membrane Permeable-Phenotype (%): 0%
  Population Mitochondria Different-Phenotype (%): 4%
  Population Mitotic Cells (%): 37%
  Population Normal (%): 97%
  Population Pyknosed Nuclei (%): 17%
  Population Tubulin-Different-Phenotype (%): 38%
  Total Cell Count: 95
[6]
  Population Apoptotic (%): 34%
  Population Fragmented Nuclei (%): 14%
  Population Healthy Nuclei (%): 62%
  Population Hoechst High Intensity Objects (%): 5%
  Population Membrane Permeable-Phenotype (%): 3%
  Population Mitochondria Different-Phenotype (%): 3%
  Population Mitotic Cells (%): 65%
  Population Normal (%): 94%
  Population Pyknosed Nuclei (%): 23%
  Total Cell Count: 158
[7]
  Population Apoptotic (%): 69%
  Population Fragmented Nuclei (%): 12%
  Population Healthy Nuclei (%): 68%
  Population Hoechst High Intensity Objects (%): 7%
  Population Membrane Permeable-Phenotype (%): 0%
  Population Mitochondria Different-Phenotype (%): 11%
  Population Mitotic Cells (%): 30%
  Population Normal (%): 92%
  Population Pyknosed Nuclei (%): 18%
  Population Tubulin-Different-Phenotype (%): 29%
  Total Cell Count: 149
[8]
  Population Apoptotic (%): 27%
  Population Fragmented Nuclei (%): 46%
  Population Healthy Nuclei (%): 27%
  Population Hoechst High Intensity Objects (%): 5%
  Population Membrane Permeable-Phenotype (%): 5%
  Population Mitochondria Different-Phenotype (%): 10%
  Population Mitotic Cells (%): 72%
  Population Normal (%): 94%
  Population Pyknosed Nuclei (%): 26%
  Population Tubulin-Different-Phenotype (%): 36%
  Total Cell Count: 73
[9]
  Population Apoptotic (%): 60%
  Population Fragmented Nuclei (%): 19%
  Population Healthy Nuclei (%): 64%
  Population Hoechst High Intensity Objects (%): 4%
  Population Membrane Permeable-Phenotype (%): 1%
  Population Mitochondria Different-Phenotype (%): 5%
  Population Mitotic Cells (%): 40%
  Population Normal (%): 95%
  Population Pyknosed Nuclei (%): 16%
  Population Tubulin-Different-Phenotype (%): 28%
  Total Cell Count: 93
[10]
  Population Apoptotic (%): 61%
  Population Fragmented Nuclei (%): 24%
  Population Healthy Nuclei (%): 54%
  Population Hoechst High Intensity Objects (%): 0%
  Population Membrane Permeable-Phenotype (%): 4%
  Population Mitochondria Different-Phenotype (%): 10%
  Population Mitotic Cells (%): 38%
  Population Normal (%): 99%
  Population Pyknosed Nuclei (%): 20%
  Population Tubulin-Different-Phenotype (%): 42%
  Total Cell Count: 154
[11]
  Population Apoptotic (%): 61%
  Population Fragmented Nuclei (%): 14%
  Population Healthy Nuclei (%): 71%
  Population Hoechst High Intensity Objects (%): 7%
  Population Membrane Permeable-Phenotype (%): 1%
  Population Mitochondria Different-Phenotype (%): 10%
  Population Mitotic Cells (%): 38%
  Population Normal (%): 92%
  Population Pyknosed Nuclei (%): 13%
  Population Tubulin-Different-Phenotype (%): 34%
  Total Cell Count: 145
[12]
  Population Apoptotic (%): 71%
  Population Fragmented Nuclei (%): 50%
  Population Healthy Nuclei (%): 31%
  Population Hoechst High Intensity Objects (%): 3%
  Population Membrane Permeable-Phenotype (%): 0%
  Population Mitochondria Different-Phenotype (%): 0%
  Population Mitotic Cells (%): 28%
  Population Normal (%): 96%
  Population Pyknosed Nuclei (%): 18%
  Population Tubulin-Different-Phenotype (%): 62%
  Total Cell Count: 79
